This note sets out measurements from BindingDB's records for doi:10.1021/jm00012a002 (Tosoh, 1995).

The structures appear in SMILES notation.

For experiment [1], the target named is HIV-1 RT (reverse transcriptase). As to the kind of experiment: Inhibitory effect on HIV-1 RT activity using template primer,poly (rA)-oligo (dT). The method in brief: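 Recombinant HIV-1 reverse transcriptase with poly(rA)-oligo(dT) as template-primer; IC50 is the 50% inhibition concentration, given as the mean of at least two separate experiments.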
Experiment [2] in a line: Inhibitory effect on HIV-1 RT activity using template primer,poly (rC)-oligo (dG).

Consider `CC(=O)c1ccc(C)cc1N[C@H](C(N)=O)c1c(Cl)cccc1Cl`, for which the IC50 (commonly the midpoint of a concentration-inhibition curve) in experiment [1] amounted to 16 µM. For the compound `CCCCN(C)C(=O)Oc1nsnc1-c1c(Cl)cccc1Cl` [Butyl-methyl-carbamic acid 4-(2,6-dichloro-phenyl)-[1,2,5]thiadiazol-3-yl ester], the IC50 in experiment [1] was found to be 12 µM.

With `CCN(C)C(=O)Oc1nsnc1-c1c(Cl)cccc1Cl` [Ethyl-methyl-carbamic acid 4-(2,6-dichloro-phenyl)-[1,2,5]thiadiazol-3-yl ester], the IC50 in experiment [1] worked out at 3.4 µM; in experiment [2], 0.3 µM. Regarding `CCCN(C)C(=O)Oc1nsnc1-c1c(Cl)cccc1Cl` [Methyl-propyl-carbamic acid 4-(2,6-dichloro-phenyl)-[1,2,5]thiadiazol-3-yl ester], the IC50 turned out to be 5.8 µM in experiment [1] and 0.8 µM in experiment [2].
